Assay results taken from ChEMBL document CHEMBL5385915 (J Med Chem, 2024).
Converted amounts (≈) assume the structure as drawn.

Tested on: Mycobacterium tuberculosis
Test: Antitubercular activity against multidrug-resistant Mycobacterium tuberculosis 08/00483E assessed as inhibition of bacterial growth measured for 7 days by REMA analysis
Format: functional
Conditions: 168 h, time 7 day
Summary of the method: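 REMA: 2-fold dilutions in CMM MOD2 medium, wells inoculated at 1×10^6 CFU/mL, 7 days at 37 °C with 200 rpm agitation; resazurin (0.02% w/v in PBS pH 7.4, 5% Tween 80) then 6 h at room temperature; OD570 vs vehicle; MIC99 by modified Gompertz function; three biological replicates.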

## FC(F)(F)c1cc([C@H]2C[C@@H](CN3CCCC3)N2Cc2ccccc2Br)cc(C(F)(F)F)c1 (racemic)
  MIC99: 16.8 µM (≈ 8.76 µg/mL)
